In ChEMBL document CHEMBL4613269, “2-((4-Arylpiperazin-1-yl)methyl)benzonitrile Derivatives as Orally Available Inhibitors of Hepatitis C Virus with a Novel Mechanism of Action” (J Med Chem, 2020):
The source made the active and inactive calls. The calls are words filed in the database; no cut-off is given here.

Key:
[1] = Bioavailability in Sprague-Dawley rat at 5 mg/kg, iv measured after 0.08 to 72 hrs post dose by LC-MS/MS analysis; assay type: ADME, organism-based; settings: in vivo
In short: (§1)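 Single dose to fasted (12 h) animals: oral gavage 15 mg/kg as suspension in 0.5% CMC-Na, or iv 5 mg/kg dissolved in citric acid buffer pH 5.0 with 2.5% DMSO. Jugular vein blood on heparin at 0.08 (iv only) to 72 h. Plasma assayed by LC-MS/MS; parameters from noncompartmental analysis.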

[2] = Drug level in Sprague-Dawley rat at 15 mg/kg, po measured after 72 hrs post dose by LC-MS/MS analysis; assay type: ADME, organism-based; settings: in vivo, read-out: Drug uptake; in short: as §1
[3] = Drug level in Sprague-Dawley rat at 5 mg/kg, iv measured after 72 hrs post dose by LC-MS/MS analysis; assay type: ADME, organism-based; settings: in vivo, read-out: Drug uptake; in short: as §1
Hepatitis C virus [4] = experiment: Antiviral activity against HCV GS4.3 infected in human Huh7.5 cells assessed as […] at 0.008 to 1 uM incubated with drug for 2 hrs after viral infection and measured after 72 hrs by Western blot assay; assay type: functional, organism-based; settings: Hepacivirus hominis
Hepatitis C virus [5] = experiment: Synergistic antiviral activity against HCV infected in human Huh7.5 cells assessed as reduction in HCV core protein level by measuring (q) value at 0.1 uM in presence of 0.016 nM daclatasvir incubated for 72 hrs by Western blot assay based Webb method relative to control; assay type: functional, Hepacivirus hominis
In short: (§2)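 Huh7.5 cells in 6-well plates were infected with HCV in the presence of 0.1 μM test compound combined with simeprevir 0.025 μM, sofosbuvir 0.1 μM or daclatasvir 0.016 nM. Western blot at 72 h gave HCV core protein relative to actin, normalized to control. q calculated by Webb's method (q<1 antagonism, =1 addition, >1 synergy); over 3 independent experiments.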

[6] = Cytotoxicity in African green monkey Vero cells assessed as reduction in cell viability; assay type: cell-based; settings: chlorocebus sabaeus
Hepatitis C virus [7] = experiment: Antiviral activity against HCV J6/JFH/JC1 infected in human Huh7.5 cells assessed as reduction in viral RNA levels incubated for 72 hrs by qRT-PCR analysis; assay type: functional, organism-based
In short: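 Huh7.5 cells seeded 24 h, then infected with wild-type (or mutant) HCV with compound added at the same time. Incubated 72 h. Intracellular HCV RNA measured by qRT-PCR, 2^-ΔCt method, normalized to GAPDH. Eight-step 1:5 serial dilutions in triplicate; EC50 by Reed & Muench; three independent experiments.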

[8] = Clearance in beagle dog at 15 mg/kg, po measured after 0.08 to 72 hrs post dose by LC-MS/MS analysis; assay type: ADME, organism-based, Canis lupus familiaris; settings: in vivo; in short: as §1
[9] = Half life in beagle dog at 15 mg/kg, po measured after 0.08 to 72 hrs post dose by LC-MS/MS analysis; assay type: ADME, organism-based, Canis lupus familiaris; settings: in vivo; in short: as §1
[10] = Toxicity in Kunming mouse at 250 to 1000 mg/kg dosed via single oral gavage and measured on day 7 post treatment; assay type: organism-based; settings: in vivo
In short: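 Kunming mice, 4 groups of n = 6 (3 male, 3 female). Fasted from 12 h before to 1 h after dosing. Single oral gavage of 250, 500 or 1000 mg/kg suspended in 0.5% CMC-Na, or vehicle alone. Followed for 7 days: survival, body weight before and at day 7. Day-7 blood taken for AST, ALT, urea nitrogen and creatinine.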

Hepatitis C virus [11] = experiment: Synergistic antiviral activity against HCV infected in human Huh7.5 cells assessed as reduction in HCV core protein level by measuring (q) value at 0.1 uM in presence of 0.1 uM sofosbuvir incubated for 72 hrs by Western blot assay based Webb method relative to control; assay type: functional, Hepacivirus hominis; in short: as §2
[12] = Half life in Sprague-Dawley rat at 5 mg/kg, iv measured after 0.08 to 72 hrs post dose by LC-MS/MS analysis; assay type: ADME, organism-based; settings: in vivo; in short: as §1
Hepatitis C virus [13] = experiment: Antiviral activity against HCV with glycoprotein E1 F291V mutant infected in human Huh7.5 cells assessed as reduction in viral RNA levels incubated for 72 hrs by qRT-PCR analysis; assay type: functional, organism-based, Hepacivirus hominis
In short: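 Huh7.5 cells seeded at 3×10^4/cm², infected 24 h later with wild-type or mutant HCV stock while compound or solvent was added at the same time. Intracellular HCV RNA measured by qRT-PCR at 72 h, normalised to GAPDH, 2^-ΔCT method. EC50 by Reed & Muench from eight-step 1:5 serial dilutions, triplicate wells.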

[14] = Cytotoxicity in African green monkey Vero E6 cells assessed as reduction in cell viability; assay type: cell-based, Vero C1008; settings: chlorocebus sabaeus
Hepatitis C virus [15] = experiment: Synergistic antiviral activity against HCV infected in human Huh7.5 cells assessed as reduction in HCV core protein level by measuring (q) value at 0.1 uM in presence of 0.025 uM simeprevir incubated for 72 hrs by Western blot assay based Webb method relative to control; assay type: functional, Hepacivirus hominis; in short: as §2
[16] = Selectivity index, ratio of CC50 for cytotoxicity in human Huh7.5 cells assessed as reduction in cell viability incubated for 96 hrs by MTT assay to EC50 for antiviral activity against HCV J6/JFH/JC1 infected in human Huh7.5 cells incubated for 72 hrs by In-Cell Western assay; assay type: toxicity, cell-based; settings: read-out: Ratio CC50/EC50
In short: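 HCVcc (MOI=0.1) infected Huh7.5 cells co-treated with eight-step 1:5 serial dilutions, triplicate wells. After 72 h, fixed, permeabilized, and stained for HCV Core and GAPDH with IR-dye secondaries. Core normalized to GAPDH. CC50 came from MTT at 96 h in uninfected Huh7.5 cells. EC50/CC50 were derived by Reed & Muench, mean ± SD of three independent experiments.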

[17] = AUC (0 to 72 hrs) in Sprague-Dawley rat at 15 mg/kg, po measured after 0.08 to 72 hrs post dose by LC-MS/MS analysis; assay type: ADME, organism-based; design: dose 15 mg/kg, time < 72 hr, route oral; settings: in vivo; in short: as §1
[18] = Drug level in Sprague-Dawley rat at 15 mg/kg, po measured after 24 hrs post dose by LC-MS/MS analysis; assay type: ADME, organism-based; settings: in vivo, read-out: Drug uptake; in short: as §1
Hepatitis C virus [19] = experiment: Antiviral activity against HCV J6/JFH/JC1 infected in human Huh7.5 cells incubated for 72 hrs by In-Cell Western assay; assay type: functional, organism-based, Hepacivirus hominis; settings: J6/JFH/JC1, Huh7.5, 72 h
In short: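 Huh7.5 cells infected with HCVcc (MOI 0.1) and treated with compound at the same time for 72 h. Cells fixed with PFA, permeabilized, then stained for HCV Core and GAPDH with IR-dye secondaries. Core signal normalized to GAPDH. Eight-step 1:5 dilutions in triplicate; EC50 by Reed & Muench; mean of three experiments.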

[20] = Cytotoxicity in MDCK cells assessed as reduction in cell viability; assay type: cell-based, Canis lupus familiaris; settings: dog
[21] = Selectivity index, ratio of CC50 for cytotoxicity in African green monkey Vero E6 cells to EC50 for Antiviral activity against Zika virus infected in Vero E6 cells; assay type: toxicity, cell-based, Vero C1008; settings: read-out: Ratio CC50/EC50
[22] = Selectivity index, ratio of CC50 for cytotoxicity in African green monkey Vero cells to EC50 for Antiviral activity against Coxsackievirus B3 infected in Vero cells; assay type: toxicity, cell-based; settings: read-out: Ratio CC50/EC50
Coxsackievirus B3 = experiment: Antiviral activity against Coxsackievirus B3 infected in Vero cells assessed as reduction in virus-induced cytopathic effect incubated for 48 hrs by Reed-Muench method; assay type: functional, organism-based; settings: Enterovirus B
Zika virus = experiment: Antiviral activity against Zika virus infected in Vero E6 cells assessed as reduction in virus-induced cytopathic effect incubated for 96 hrs by CCK8 assay; assay type: functional, organism-based; settings: Vero C1008, 96 h

## CN(C)CCN(C)c1ccc(C#N)c(CN2CCN(c3ccc(Cl)cc3)CC2)c1
[1]
  bioavailability: 59%
[2]
  concentration at 72 h: 13.7 ng/mL
[3]
  concentration at 72 h: 9.2 ng/mL
Hepatitis C virus [4]
  Activity: Active
Hepatitis C virus [5]
  Ratio: 1.27
[6]
  CC50: 22.2 µM
Hepatitis C virus [7]; Hepacivirus hominis
  Activity: Dose-dependent effect
Hepatitis C virus [7]; J6/JFH/JC1, Huh7.5, 72 h
  EC50: 0.022 µM
[8]
  CL/F: 200 mL/min/kg
[9]
  half-life: 12.7 h
[10]
  MTD at 7 day: > 1000 mg/kg
Hepatitis C virus [11]
  Ratio: 1.08
[12]
  half-life: 14.3 h
Hepatitis C virus [13]
  EC50: 0.12 µM
[14]
  CC50: 18.4 µM
Hepatitis C virus [15]
  Ratio: 1.05
[16]
  selectivity ratio: 111 to 154
[17]
  AUC(0-t) at 72 h: 9590 ng·h/mL
[18]
  concentration at 24 h: 119 ng/mL
Hepatitis C virus [19]
  EC50: 0.083 to 0.125 µM
[20]
  CC50: 4.28 µM
[21]
  selectivity ratio: 3
[22]
  selectivity ratio: 3
Coxsackievirus B3
  EC50: 7.41 µM
Zika virus
  EC50: 5.15 µM
